Experimental findings from ChEMBL document CHEMBL4354845, “Discovery and Structure-Activity Relationships of Nociceptin Receptor Partial Agonists That Afford Symptom Ablation in Parkinson's Disease Models” (J Med Chem, 2020) are described below.

The nature of data set [1]: Apparent permeability across apical to basolateral side in human Caco2 cells by HPLC-MS/MS analysis. The class given is ADME, cell-based. Particulars: Caco-2. The gist of the method: (§1)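 Caco-2 monolayers, two-way permeability (apical→basolateral and basolateral→apical), compound monitored by HPLC/MS/MS and reported as Papp (10^-6 cm/s). Papp >1.0x10^-6 cm/s with efflux ratio <3 classed as high permeability/no efflux.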
A general note: Passage across Caco-2 layers is used to estimate intestinal permeability.

Data set [2] is described as follows: Apparent permeability across basolateral to apical side in human Caco2 cells by HPLC-MS/MS analysis. The class given is ADME, cell-based. Particulars: Caco-2. The gist of the method:
as §1

Data set [3] is described as follows: Apparent permeability across apical to basolateral side in dog MDCK-MDR1 cells by HPLC-MS/MS analysis. The class given is ADME, cell-based, Canis lupus familiaris. The essentials:
(§2)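 MDR1-MDCK monolayers, bidirectional permeability (A→B and B→A), compound quantified by HPLC/MS/MS and expressed as Papp (10^-6 cm/s). Efflux ratio B–A/A–B. High BBB permeability taken as Papp A–B >3.0 with efflux ratio <3; efflux ratio >3 counted as high efflux.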

Data set [4] in a line: Apparent permeability across basolateral to apical side in dog MDCK-MDR1 cells by HPLC-MS/MS analysis. The class given is ADME, cell-based, Canis lupus familiaris. The essentials:
as §2

Data set [5] can be described thus: Stability in mouse liver microsomes assessed as half life at 1 uM incubated for 60 mins by LC-MS/MS analysis. The class given is ADME, Microsome. The gist of the method: (§3)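 Compound at 1 µM incubated at 37°C with liver microsomes in 100 mM potassium phosphate pH 7.4 and 5 mM MgCl2. Reaction started with 1 mM NADPH, sampled at 30, 45 and 60 min and quenched with acetonitrile/0.1% formic acid. Parent loss measured by LC-MS against t=0 with propranolol internal standard. Half-life from single-phase exponential fit, in duplicate.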
In general terms: Liver microsomes are a subcellular fraction often used to study metabolism.

Data set [6] in a line: Cmax in Sprague-Dawley rat plasma at 3 mg/kg, sc measured upto 8 hrs by LC-MS/MS analysis. Further details: dose 3 mg/kg, route subcutaneous. The class given is ADME, organism-based. The essentials: (§4)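 Male Sprague-Dawley rats (250–300 g) given a single s.c. dose of 3 mg/kg (2 mL/kg) as a 1.5 mg/ml solution in 5% dimethylacetamide/95% of 30% SBECD. Plasma (K2-EDTA) and brain collected at 0.5, 1, 2, 4 and 8 h. Brain homogenised 1:4 w/v in water. Terfenadine internal standard, positive-ion ESI LC-MS/MS. Noncompartmental analysis, linear trapezoidal AUC to 8 h. Brain values are total.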

Data set [7] can be described thus: Tmax in Sprague-Dawley rat plasma at 3 mg/kg, sc measured upto 8 hrs by LC-MS/MS analysis. The class given is ADME, organism-based. The gist of the method:
as §4

A short description of data set [8]: AUClast in Sprague-Dawley rat plasma at 3 mg/kg, sc measured upto 8 hrs by LC-MS/MS analysis. In kind it is ADME, organism-based. Also on record: dose 3 mg/kg, time < 8 hr, route subcutaneous. The essentials: as §4
The nature of data set [9]: Half life in Sprague-Dawley rat plasma at 3 mg/kg, sc measured upto 8 hrs by LC-MS/MS analysis. In kind it is ADME, organism-based. The gist of the method: as §4
A short description of data set [10]: Cmax in Sprague-Dawley rat brain at 3 mg/kg, sc measured upto 8 hrs by LC-MS/MS analysis. The class given is ADME, organism-based. Further details: dose 3 mg/kg, route subcutaneous. The essentials:
as §4

Data set [11] can be described thus: Tmax in Sprague-Dawley rat brain at 3 mg/kg, sc measured upto 8 hrs by LC-MS/MS analysis. In kind it is ADME, organism-based. The essentials: as §4
A short description of data set [12]: AUClast in Sprague-Dawley rat brain at 3 mg/kg, sc measured upto 8 hrs by LC-MS/MS analysis. The class given is ADME, organism-based. Also on record: time < 8 hr, dose 3 mg/kg, route subcutaneous. The essentials: as §4
Data set [13] in a line: Half life in Sprague-Dawley rat brain at 3 mg/kg, sc measured upto 8 hrs by LC-MS/MS analysis. In kind it is ADME, organism-based. The gist of the method:
as §4

Data set [14] relates to Rattus norvegicus. Description: Anti-parkinson's disease activity in 6-OHDA-induced hemi-lesioned Sprague-Dawley rat model of Parkinson's disease assessed as reduction in immobility time at 0.01 to 1 mg/kg, ip administered for 3 days and measured after 20 mins of compound administration by bar test. In kind it is functional, organism-based. The gist of the method: (§5)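 Rats received unilateral 6-OHDA (8 µg freebase) into the medial forebrain bundle and were enrolled if they made >7 ipsilateral turns/min after D-amphetamine 5 mg/kg i.p. They were trained to reproducible performance, then given acute i.p. doses or vehicle (saline + 5% Tween 80, 1% DMSO) with 3-day washouts. Contralateral paw scored at 20 and 90 min in bar and drag tests. Rotarod started at 5 rpm, rising 5 rpm/180 s, expressed as % of control. Analysis by two-way ANOVA with Bonferroni.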

For data set [15], the system named is Rattus norvegicus. As to the kind of experiment: Anti-parkinson's disease activity in 6-OHDA-induced hemi-lesioned Sprague-Dawley rat model of Parkinson's disease assessed as increase in stepping activity at 0.01 to 1 mg/kg, ip administered for 3 days and measured after 90 mins of compound administration by drag test. In kind it is functional, organism-based. The gist of the method:
as §5

For data set [16], the system named is Rattus norvegicus. As to the kind of experiment: Anti-parkinson's disease activity in 6-OHDA-induced hemi-lesioned Sprague-Dawley rat model of Parkinson's disease assessed as increase in time spent on rotarod at 0.01 to 1 mg/kg, ip administered for 3 days and measured after 20 mins of compound administration by rotarod test. The class given is functional, organism-based. The gist of the method: as §5
On the technique in general: Falling from the rotarod earlier than controls is read as motor impairment.

For data set [17], the system named is Rattus norvegicus. As to the kind of experiment: Anti-parkinson's disease activity in Sprague-Dawley rat model of L-DOPA-induced dyskinesia at 0.1 to 3 mg/kg, ip administered for 3 days. The class given is functional, organism-based.
For data set [18], the system named is Rattus norvegicus. Description: Anti-parkinson's disease activity in Sprague-Dawley rat model of L-DOPA-induced dyskinesia at 0.01 to 1 mg/kg, ip administered for 3 days. In kind it is functional, organism-based.
A short description of data set [19]: Stability in human liver microsomes assessed as half life at 1 uM incubated for 60 mins by LC-MS/MS analysis. In kind it is ADME, Microsome. The gist of the method:
as §3

Data set [20] is described as follows: Stability in rat liver microsomes assessed as half life at 1 uM incubated for 60 mins by LC-MS/MS analysis. In kind it is ADME, Microsome. The gist of the method: as §3
Data set [21] has as its system Rattus norvegicus. Description: Anti-parkinson's disease activity in 6-OHDA-induced hemi-lesioned Sprague-Dawley rat model of Parkinson's disease assessed as reduction in immobility time at 0.1 to 3 mg/kg, ip administered for 3 days and measured after 20 mins of compound administration by bar test. The class given is functional. Further details: scale not given: the % may be the effect or the level left. The gist of the method: as §5

Data set [22] has as its system Rattus norvegicus. Description: Anti-parkinson's disease activity in 6-OHDA-induced hemi-lesioned Sprague-Dawley rat model of Parkinson's disease assessed as increase in stepping activity at 0.1 to 3 mg/kg, ip administered for 3 days and measured after 90 mins of compound administration by drag test. The class given is functional, organism-based. The essentials:
as §5

The test system of data set [23] is Rattus norvegicus. As to the kind of experiment: Anti-parkinson's disease activity in 6-OHDA-induced hemi-lesioned Sprague-Dawley rat model of Parkinson's disease assessed as increase in time spent on rotarod at 0.1 to 3 mg/kg, ip administered for 3 days and measured after 20 mins of compound administration by rotarod test. In kind it is functional. The essentials:
as §5

The structures appear in SMILES notation. The source made the active and inactive calls. The calls are words filed in the database; no cut-off is given here. A value given as a limit tells only on which side of the number the result lay.

The term Papp A→B denotes the apparent permeability from the apical to the basolateral side of a cell layer. By Papp B→A is commonly meant how fast a substance crosses the layer from the basolateral side. One may read the half-life as the time in which the quantity being followed falls by half. A word on the Cmax: it is the highest concentration seen after dosing. Broadly, the Tmax is the time from dosing to the highest level. For orientation: AUC(0-t) means the area under the concentration-time curve up to a stated or last time point. On to `CC(C)[C@H]1CC[C@@H](N2CCC(N3CCc4ccccc43)CC2)CC1`, for which the apical-to-basolateral permeability (Papp A→B) in [1] was determined as 300 nm/s; in data set [3], 268 nm/s. Besides, the apparent permeability from basolateral to apical (Papp B→A) in data set [2] is 250 nm/s; in [4], 338 nm/s. Besides, in data set [5], the half-life at 1 µM amounted to 0.0467 h. In addition, the results for the Cmax in data set [6] and in data set [10] were 0.456 µM and 3.07 µM, respectively. Moreover, the time to peak (Tmax) in data set [7] and in [11] was 0.5 h throughout. In addition, the area under the curve AUC(0-t) at 8 h in data set [8] came to 1.25 µM·h; in data set [12] it was 6.7 µM·h. Also, the half-life in data set [9] is 2.13 h; in data set [13] it was 2.71 h. Besides, the result in the data set on Rattus norvegicus [14], in the data set on Rattus norvegicus [15] and with Rattus norvegicus [16] was Active. For the same compound, the outcome with Rattus norvegicus [17] and in the data set with Rattus norvegicus [18] was inactive.
`CC(C)[C@H]1CC[C@@H](N2CCC(n3cc(CN)c4ccccc43)CC2)CC1`: the apparent permeability from apical to basolateral (Papp A→B) in data set [1] was found to be 46.4 nm/s; in [3], 3.4 nm/s. The apparent permeability from basolateral to apical (Papp B→A) in [2] is 49.2 nm/s; in data set [4] it was 144 nm/s. In addition, the half-life at 1 µM in data set [19] and in data set [20] was more than 1 h in each case. The results for the Cmax in data set [6] and in data set [10] were 0.529 µM and 0.956 µM, respectively. Also, the Tmax in data set [7] stood at 0.5 h; in data set [11], 4 h. For the same compound, the figures for the AUC(0-t) at 8 h in data set [8] and in data set [12] were 1 µM·h and 6.13 µM·h, respectively. Moreover, the half-life in data set [9] is 2.61 h; in data set [13], 10.8 h. Also, the outcome in the data set on Rattus norvegicus [14], with Rattus norvegicus [15] and with Rattus norvegicus [16] was Active. In addition, the result in the data set on Rattus norvegicus [17] and in the data set with Rattus norvegicus [18] was inactive.
Consider `CC(C)[C@H]1CC[C@@H](N2CCC(n3ccc4ccccc43)CC2)CC1`, for which the Activity with Rattus norvegicus [21] is given as 25%; in the data set with Rattus norvegicus [23], 20%. Also, the Papp A→B in data set [1] turned out to be 240 nm/s; in data set [3] it was 288 nm/s. The basolateral-to-apical permeability (Papp B→A) is 191 nm/s in data set [2] and 152 nm/s in data set [4]. Moreover, the values for the half-life at 1 µM in data set [19] and in [20] were 0.0883 h and 0.0967 h, respectively. The values for the Cmax in data set [6] and in [10] were 0.626 µM and 4.17 µM, respectively. The Tmax was 1 h in [7] and 0.5 h in data set [11]. In addition, the area under the curve AUC(0-t) at 8 h in data set [8] amounted to 1.96 µM·h; in data set [12], 10.1 µM·h. Also, the half-life in data set [9] is 2.19 h; in data set [13], 2.43 h. Further, the result in the data set on Rattus norvegicus [22] was Active. The outcome in the data set on Rattus norvegicus [17] and in the data set with Rattus norvegicus [18] was inactive.
For `CC(C)[C@H]1CC[C@@H](N2CCC(n3cc(CCN)c4ccccc43)CC2)CC1.Cl.Cl`, the figures for the Papp A→B in data set [1] and in [3] were 43.6 nm/s and 6 nm/s, respectively. Also, the Papp B→A in data set [2] was 64.9 nm/s; in [4], 221 nm/s. Further, the half-life at 1 µM in data set [5] is more than 1 h.
